In brackets after ≈: the same amount, converted by molar mass.
What was measured:
Format in all cases: functional
[1] = system: Mycobacterium tuberculosis; assay: Antimicrobial activity against isoniazid-resistant Mycobacterium tuberculosis H37Rv SRI 1369 assessed as growth inhibition after 7 days by broth microdilution assay; settings: H37Rv SRI 1369, 168 h
Procedure, shortened: (§1)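 Broth microdilution per CLSI in Middlebrook 7H9 + OADC; ten two-fold dilutions; inoculum targeted 1.0 × 10^6 CFU/mL M. tuberculosis; 37 °C, ~90% humidity, 7 days. Wells scored visually for turbidity, partial or complete clearing; MIC = lowest concentration visually inhibiting growth; percent inhibition at the MIC also recorded. Duplicates; rifampin or isoniazid positive control, medium-only and organism-only controls.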

[2] = system: Mycobacterium tuberculosis; assay: Antimicrobial activity against rifampin-resistant Mycobacterium tuberculosis H37Rv SRI 1367 assessed as growth inhibition at MIC after 7 days by broth microdilution assay relative to control; procedure, shortened: as §1
[3] = system: Mycobacterium tuberculosis; assay: Antimicrobial activity against ofloxacin-resistant Mycobacterium tuberculosis H37Rv SRI 4000 assessed as growth inhibition after 7 days by broth microdilution assay; settings: H37Rv SRI 4000, 168 h; procedure, shortened: as §1
[4] = system: Mycobacterium tuberculosis; assay: Antimicrobial activity against rifampin-resistant Mycobacterium tuberculosis H37Rv SRI 1367 assessed as growth inhibition after 7 days by broth microdilution assay; settings: H37Rv SRI 1367, 168 h; procedure, shortened: as §1
[5] = system: Mycobacterium tuberculosis; assay: Antimicrobial activity against ofloxacin-resistant Mycobacterium tuberculosis H37Rv SRI 4000 assessed as growth inhibition at MIC after 7 days by broth microdilution assay relative to control; procedure, shortened: as §1
[6] = system: Mycobacterium tuberculosis; assay: Antimicrobial activity against isoniazid-resistant Mycobacterium tuberculosis H37Rv SRI 1369 assessed as growth inhibition at MIC after 7 days by broth microdilution assay relative to control; procedure, shortened: as §1

SMILES	MIC [1] [µg/mL]	growth inhibition (GI) [2] [%]	MIC [3] [µg/mL]	MIC [4] [µg/mL]	growth inhibition (GI) [5] [%]	growth inhibition (GI) [6] [%]
Clc1ccc2nc3c(c(-c4ccccc4)c2c1)CCC3	6.25 (≈ 22.3 µM)	83	12.5 (≈ 44.7 µM)	6.25 (≈ 22.3 µM)	81	69
O=[N+]([O-])c1ccc2nc3c(c(-c4ccccc4)c2c1)CCCC3	6.25 (≈ 20.5 µM)	69	3.12 (≈ 10.3 µM)	3.12 (≈ 10.3 µM)	50	41
O=[N+]([O-])c1ccc2nc3c(c(-c4ccccc4)c2c1)CCCCC3	37.5 (≈ 118 µM)	72	37.5 (≈ 118 µM)	37.5 (≈ 118 µM)	70	52
NNC(=O)c1ccncc1 [ISONIAZID]	–	85	–	0.02 (≈ 0.146 µM)	–	–
CO[C@H]1/C=C/O[C@@]2(C)Oc3c(C)c(O)c4c(O)c(c(/C=N/N5CCN(C)CC5)c(O)c4c3C2=O)NC(=O)/C(C)=C\C=C\[C@H](C)[C@H](O)[C@@H](C)[C@@H](O)[C@@H](C)[C@H](OC(C)=O)[C@@H]1C [RIFAMPIN]	0.02 (≈ 0.0243 µM)	–	1.56 (≈ 1.9 µM)	–	71	74

— ChEMBL document CHEMBL3112573, “Design, synthesis and evaluation of acridine and fused-quinoline derivatives as potential anti-tuberculosis agents” (Eur J Med Chem, 2014)
